Results: ChEMBL document CHEMBL4837188, “Identification of Novel Tricyclic Benzo[1,3]oxazinyloxazolidinones as Potent Antibacterial Agents with Excellent Pharmacokinetic Profiles against Drug-Resistant Pathogens” (J Med Chem, 2021)
pIC50: −log10 of the molar value. In brackets after ≈: the same amount, converted by molar mass.

Key:
[1] = Inhibition of mitochondrial protein synthesis in […] H9C2 cells after 5 days by ELISA; assay type: functional, cell-based; conditions: Rattus norvegicus, H9c2, 120 h
Procedure, shortened: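 H9C2 cells in DMEM with 10% FBS, glutamine and NEAA, seeded at 1500 cells/well. After 18 h, compounds added at final 200 to 0.03 μM in nine 3-fold steps, then 5 days at 37 °C, 5% CO2. Negative control 0.5% DMSO. Mitochondrial protein synthesis read by MitoBiogenesis In-Cell ELISA; IC50 fitted.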

[2] = MRT (0 to infinity) in BALB/c mouse at 1 mg/kg, iv measured upto 24 hrs by LC-MS/MS analysis; assay type: ADME, organism-based; conditions: in vivo
Procedure, shortened: (§1)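 Female BALB/c mice, 16−21 g, three per route. Oral dosing at 10 mg/kg as a 5 mg/mL suspension in 0.5% carboxymethyl cellulose. IV dosing at 1 mg/kg as a 1 mg/mL solution in 10% DMSO/50% PEG400/40% water. Blood sampled 15 min to 24 h after oral dosing and 5 min to 24 h after iv. LC/MS/MS quantification in ESI positive mode. Noncompartmental analysis; F = (AUCpo×dose_iv)/(AUCiv×dose_po)×100%.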

[3] = Metabolic stability in pooled human liver microsomes assessed as substrate remaining in presence of NADPH incubated for 30 mins by LC-MS analysis; assay type: ADME, Microsome; conditions: read-out: Stabilty
Procedure, shortened: (§2)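 Microsomes from male CD-1 mouse or pooled human, 1 mg/mL protein in 0.05 M phosphate buffer pH 7.4. Compound at final 0.1 μM with DMSO cosolvent. Incubated at 37 °C with 1 mM NADPH, or with buffer in place of NADPH. Sampled at 0 and 30 min and quenched with acetonitrile. LC−MS measurement; substrate remaining at 30 min normalized to time zero.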

[4] = AUC (0 to infinity) in BALB/c mouse at 1 mg/kg, iv measured upto 24 hrs by LC-MS/MS analysis; assay type: ADME, organism-based; parameters: route intravenous, dose 1 mg/kg, time <=24; conditions: in vivo; procedure, shortened: as §1
[5] = Apparent volume of distribution in BALB/c mouse at 1 mg/kg, iv measured upto 24 hrs by LC-MS/MS analysis; assay type: ADME, organism-based; conditions: in vivo, read-out: Vz; procedure, shortened: as §1
[6] = Cmax in BALB/c mouse at 10 mg/kg, po measured upto 24 hrs by LC-MS/MS analysis; assay type: ADME, organism-based; parameters: route oral, dose 10 mg/kg, time <=24; conditions: in vivo; procedure, shortened: as §1
[7] = Cmax in BALB/c mouse at 1 mg/kg, iv measured upto 24 hrs by LC-MS/MS analysis; assay type: ADME, organism-based; parameters: route intravenous, dose 1 mg/kg, time <=24; conditions: in vivo; procedure, shortened: as §1
[8] = molecular target: T1, Amine oxidase [flavin-containing] A (Homo sapiens, UniProt P21397); test: Inhibition of MAO-A (unknown origin) using kynuramine as substrate preincubated for 5 mins with substrate followed by enzyme addition and measured after 15 mins by LC-MS/MS analysis
T1 sequence (P21397 whole entry): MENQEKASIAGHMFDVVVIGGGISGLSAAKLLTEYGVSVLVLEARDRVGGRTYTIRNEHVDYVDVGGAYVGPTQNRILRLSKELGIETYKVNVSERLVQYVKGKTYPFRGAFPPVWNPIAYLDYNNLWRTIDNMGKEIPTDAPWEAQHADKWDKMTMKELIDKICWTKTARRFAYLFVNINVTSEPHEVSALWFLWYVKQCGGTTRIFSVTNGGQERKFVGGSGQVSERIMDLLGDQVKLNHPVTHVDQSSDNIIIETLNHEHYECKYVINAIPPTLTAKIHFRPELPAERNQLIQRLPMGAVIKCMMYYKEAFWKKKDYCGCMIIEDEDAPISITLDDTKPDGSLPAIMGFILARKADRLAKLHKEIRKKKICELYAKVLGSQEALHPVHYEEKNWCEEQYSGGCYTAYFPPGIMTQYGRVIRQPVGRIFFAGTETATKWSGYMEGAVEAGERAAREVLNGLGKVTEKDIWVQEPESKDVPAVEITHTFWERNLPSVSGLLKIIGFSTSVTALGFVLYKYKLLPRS
Procedure, shortened: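 Recombinant MAO-A (0.01 mg/mL working solution) or MAO-B (0.04 mg/mL working solution) in phosphate buffer. Kynuramine 40 μM working solution. Compound or DMSO preincubated with substrate for 5 min at 37 °C; enzyme then added and incubated 15 min at 37 °C. Reaction quenched. Product 4-hydroxyquinoline (printed as 4-hydroxyquinolinol) measured by LC−MS/MS. Six concentrations in 4-fold dilutions; IC50 from % inhibition versus vehicle.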

[9] = Elimination half life in BALB/c mouse at 10 mg/kg, po measured upto 24 hrs by LC-MS/MS analysis; assay type: ADME, organism-based; conditions: in vivo, read-out: beta t1/2 (converted); procedure, shortened: as §1
[10] = Metabolic stability in CD-1 mouse liver microsomes incubated for 30 mins by LC-MS analysis; assay type: ADME, Microsome; conditions: CD-1, mouse, liver microsomes, read-out: Stabilty; procedure, shortened: as §2
[11] = test system: Staphylococcus capitis; test: Antibacterial activity against linezolid resistant Staphylococcus capitis assessed as bacterial growth inhibition after 18 hrs by broth microdilution method; assay type: functional
[12] = test system: Escherichia coli; test: Antibacterial activity against Escherichia coli 25922 assessed as inhibition of bacterial growth incubated for 18 hrs by broth microdilution method; assay type: functional; conditions: ATCC 25922
Procedure, shortened: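 Broth microdilution in 96-well plates. Media: cation-adjusted Mueller−Hinton broth for S. aureus, brain heart infusion for VRE, Mueller−Hinton broth for the other strains. Incubated at 37 °C for 18 h, then A600 read. Percent growth inhibition calculated against 1% DMSO vehicle.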

Structure (SMILES): CC(=O)NC[C@@H]1OC(=O)N2Cc3cc(-c4ccc(C#N)nc4)c(F)cc3O[C@@H]12
- pIC50 [1]: 5.79
- MRT inf [2]: 4.71 h
- remaining at 0.5 h [3]: 118%
- AUC(0-inf) [4]: 6160 ng·h/mL
- Vd [5]: 0.762 L/kg
- Cmax [6]: 10300 ng/mL
- Cmax [7]: 1790 ng/mL
- pIC50 [8]: < 4.30
- half-life [9]: 3.76 h
- remaining at 0.5 h [10]: 108%
- MIC [11]: 2 µg/mL (≈ 5.23 µM)
- MIC [12]: > 64 µg/mL
